# In the M2OR odorant receptor database:
# Where a chain is given by its changes, count along the chain named.
# What was measured:
# Conditions in all cases: stereoisomer not certain
# UniProt L7N1Y8 = target: UniProt L7N1Y8
# Method in brief: (§1)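 Assay methods differ from source to source, frequently being transient luciferase assays in mammalian cell lines. For each receptor–molecule pair, the label responsive (active) applies when the original authors judged the measured signal statistically different from baseline, and non-responsive (inactive) applies otherwise.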
# UniProt Q7TR75 = target: UniProt Q7TR75
# Chain of UniProt Q7TR75 (Q7TR75 as listed by the source): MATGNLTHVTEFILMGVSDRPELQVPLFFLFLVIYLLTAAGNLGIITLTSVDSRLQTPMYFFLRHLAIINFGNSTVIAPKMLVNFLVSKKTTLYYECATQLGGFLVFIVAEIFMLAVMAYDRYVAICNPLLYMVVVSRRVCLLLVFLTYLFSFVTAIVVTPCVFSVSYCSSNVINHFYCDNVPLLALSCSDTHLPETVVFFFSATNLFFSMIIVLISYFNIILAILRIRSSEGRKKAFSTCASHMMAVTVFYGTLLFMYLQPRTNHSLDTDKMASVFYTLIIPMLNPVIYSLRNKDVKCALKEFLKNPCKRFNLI
# Method in brief: as §1
# UniProt Q7TRA1 = target: T1, UniProt Q7TRA1
# T1 sequence (whole entry): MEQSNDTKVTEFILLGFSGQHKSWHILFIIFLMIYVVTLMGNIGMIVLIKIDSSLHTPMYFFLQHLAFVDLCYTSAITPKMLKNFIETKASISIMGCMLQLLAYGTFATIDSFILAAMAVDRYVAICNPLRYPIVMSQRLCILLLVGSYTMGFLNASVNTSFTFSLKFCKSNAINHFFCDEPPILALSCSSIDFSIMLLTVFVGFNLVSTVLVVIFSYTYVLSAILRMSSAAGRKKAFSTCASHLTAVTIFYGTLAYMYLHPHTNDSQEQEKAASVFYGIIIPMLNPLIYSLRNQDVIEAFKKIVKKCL
# Method in brief: as §1
# UniProt Q7TRA2 = target: T2, UniProt Q7TRA2
# T2 sequence (whole entry): T1 sequence (whole entry) with S18A, I86T, I94F, M95I, S112C, V208L, T219I, V221I, V305A
# Method in brief: as §1
# UniProt Q7TRB8 = target: UniProt Q7TRB8
# Chain of UniProt Q7TRB8 (Q7TRB8 as listed by the source): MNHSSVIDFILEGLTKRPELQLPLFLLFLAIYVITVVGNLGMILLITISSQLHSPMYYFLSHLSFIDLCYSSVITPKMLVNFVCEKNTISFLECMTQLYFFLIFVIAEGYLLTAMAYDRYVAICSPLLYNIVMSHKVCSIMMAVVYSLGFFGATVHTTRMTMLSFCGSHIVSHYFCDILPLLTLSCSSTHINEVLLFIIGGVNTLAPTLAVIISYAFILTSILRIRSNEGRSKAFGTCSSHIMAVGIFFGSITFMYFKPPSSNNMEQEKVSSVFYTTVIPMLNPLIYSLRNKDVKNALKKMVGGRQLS
# Method in brief: as §1
# UniProt Q7TRM0 = target: T3, UniProt Q7TRM0
# T3 sequence (whole entry): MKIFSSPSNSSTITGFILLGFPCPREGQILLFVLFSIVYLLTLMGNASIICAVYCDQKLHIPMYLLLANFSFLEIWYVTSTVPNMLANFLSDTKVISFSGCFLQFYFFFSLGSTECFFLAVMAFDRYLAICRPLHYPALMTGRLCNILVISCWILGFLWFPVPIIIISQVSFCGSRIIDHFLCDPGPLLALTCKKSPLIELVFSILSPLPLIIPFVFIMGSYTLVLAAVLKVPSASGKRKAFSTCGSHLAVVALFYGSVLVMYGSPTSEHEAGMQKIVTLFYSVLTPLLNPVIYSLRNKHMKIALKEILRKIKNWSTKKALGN
# Method in brief: as §1
# UniProt Q7TRN9 = target: T4, UniProt Q7TRN9
# T4 sequence (whole entry): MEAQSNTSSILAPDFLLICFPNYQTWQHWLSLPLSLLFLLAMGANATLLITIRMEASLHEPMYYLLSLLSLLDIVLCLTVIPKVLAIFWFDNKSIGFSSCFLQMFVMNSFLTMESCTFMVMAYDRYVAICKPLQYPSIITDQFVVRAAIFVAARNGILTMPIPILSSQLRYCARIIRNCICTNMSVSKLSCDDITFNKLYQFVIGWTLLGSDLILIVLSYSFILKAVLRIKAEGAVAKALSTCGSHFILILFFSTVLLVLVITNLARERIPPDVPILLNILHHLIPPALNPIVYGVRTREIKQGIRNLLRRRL
# Method in brief: as §1
# UniProt L7MU75 = target: T5, UniProt L7MU75
# T5 sequence (whole entry): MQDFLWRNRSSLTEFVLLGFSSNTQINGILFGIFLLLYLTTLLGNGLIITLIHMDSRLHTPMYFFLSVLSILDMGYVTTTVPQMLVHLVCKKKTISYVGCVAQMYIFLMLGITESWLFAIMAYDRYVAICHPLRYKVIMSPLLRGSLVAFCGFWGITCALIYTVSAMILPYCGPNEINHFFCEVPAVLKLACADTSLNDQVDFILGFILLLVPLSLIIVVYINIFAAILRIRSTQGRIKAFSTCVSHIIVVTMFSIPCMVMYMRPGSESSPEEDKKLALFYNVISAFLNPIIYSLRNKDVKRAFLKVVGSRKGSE
# Method in brief: as §1
# UniProt L7N210 = target: T6, UniProt L7N210
# T6 sequence (whole entry): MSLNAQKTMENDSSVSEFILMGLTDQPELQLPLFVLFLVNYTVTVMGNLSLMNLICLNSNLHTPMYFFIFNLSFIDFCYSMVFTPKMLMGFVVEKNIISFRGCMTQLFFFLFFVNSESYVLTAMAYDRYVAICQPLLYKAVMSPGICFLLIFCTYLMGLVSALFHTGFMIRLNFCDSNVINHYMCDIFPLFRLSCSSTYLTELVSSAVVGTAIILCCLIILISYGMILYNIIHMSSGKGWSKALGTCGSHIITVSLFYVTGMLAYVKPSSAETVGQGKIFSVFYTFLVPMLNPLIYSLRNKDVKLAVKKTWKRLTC
# Method in brief: as §1
# UniProt Q3KPB0 = target: T7, UniProt Q3KPB0
# T7 sequence (whole entry): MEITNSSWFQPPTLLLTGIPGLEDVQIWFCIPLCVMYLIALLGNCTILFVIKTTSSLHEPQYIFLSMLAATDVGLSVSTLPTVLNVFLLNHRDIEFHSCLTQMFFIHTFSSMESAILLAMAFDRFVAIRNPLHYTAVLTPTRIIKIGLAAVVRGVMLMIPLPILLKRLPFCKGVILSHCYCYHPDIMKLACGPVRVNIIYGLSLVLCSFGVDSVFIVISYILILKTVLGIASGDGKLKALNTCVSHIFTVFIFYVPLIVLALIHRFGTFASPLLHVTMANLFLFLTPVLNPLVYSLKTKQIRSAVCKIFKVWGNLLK
# Method in brief: as §1
# UniProt Q3U0P3 = target: T8, UniProt Q3U0P3
# T8 sequence (whole entry): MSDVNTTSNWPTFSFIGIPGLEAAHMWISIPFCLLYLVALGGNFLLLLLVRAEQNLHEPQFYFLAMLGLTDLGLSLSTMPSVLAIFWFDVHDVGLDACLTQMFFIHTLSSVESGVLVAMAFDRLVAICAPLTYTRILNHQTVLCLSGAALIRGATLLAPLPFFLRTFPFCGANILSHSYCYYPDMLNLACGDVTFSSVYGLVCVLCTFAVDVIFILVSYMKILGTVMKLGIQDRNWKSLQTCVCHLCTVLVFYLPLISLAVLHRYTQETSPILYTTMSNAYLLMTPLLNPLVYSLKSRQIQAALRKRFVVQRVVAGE
# Method in brief: as §1
# UniProt Q7TQU8 = target: T9, UniProt Q7TQU8
# T9 sequence (whole entry): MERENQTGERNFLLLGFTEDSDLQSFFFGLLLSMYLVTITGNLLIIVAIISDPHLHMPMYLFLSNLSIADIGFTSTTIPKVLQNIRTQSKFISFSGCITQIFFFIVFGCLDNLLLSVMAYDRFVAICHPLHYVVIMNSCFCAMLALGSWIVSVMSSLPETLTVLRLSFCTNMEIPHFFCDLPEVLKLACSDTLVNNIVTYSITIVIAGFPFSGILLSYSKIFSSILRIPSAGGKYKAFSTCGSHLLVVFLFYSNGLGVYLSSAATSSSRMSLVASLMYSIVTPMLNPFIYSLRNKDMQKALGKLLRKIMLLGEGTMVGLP
# Method in brief: as §1
# UniProt Q7TR79 = target: T10, UniProt Q7TR79
# T10 sequence (whole entry): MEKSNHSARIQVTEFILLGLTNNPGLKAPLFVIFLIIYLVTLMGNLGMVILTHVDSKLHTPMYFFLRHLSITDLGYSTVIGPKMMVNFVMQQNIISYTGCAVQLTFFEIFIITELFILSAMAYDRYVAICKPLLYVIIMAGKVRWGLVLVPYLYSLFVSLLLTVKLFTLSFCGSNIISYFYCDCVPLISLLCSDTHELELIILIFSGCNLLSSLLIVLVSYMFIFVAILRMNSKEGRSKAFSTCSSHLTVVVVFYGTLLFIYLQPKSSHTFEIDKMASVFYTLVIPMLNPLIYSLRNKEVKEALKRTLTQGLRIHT
# Method in brief: as §1
# UniProt Q7TQV4 = target: T11, UniProt Q7TQV4
# T11 sequence (whole entry): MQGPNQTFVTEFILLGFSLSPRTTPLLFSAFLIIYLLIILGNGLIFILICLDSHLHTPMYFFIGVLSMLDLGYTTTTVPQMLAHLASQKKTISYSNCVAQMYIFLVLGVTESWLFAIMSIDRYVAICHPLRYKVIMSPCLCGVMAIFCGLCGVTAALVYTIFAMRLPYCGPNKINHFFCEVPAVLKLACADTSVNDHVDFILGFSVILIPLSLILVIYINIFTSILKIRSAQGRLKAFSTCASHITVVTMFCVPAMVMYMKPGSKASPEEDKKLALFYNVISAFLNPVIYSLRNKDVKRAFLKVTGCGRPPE
# Method in brief: as §1
# UniProt Q7TR71 = target: T12, UniProt Q7TR71
# T12 sequence (whole entry): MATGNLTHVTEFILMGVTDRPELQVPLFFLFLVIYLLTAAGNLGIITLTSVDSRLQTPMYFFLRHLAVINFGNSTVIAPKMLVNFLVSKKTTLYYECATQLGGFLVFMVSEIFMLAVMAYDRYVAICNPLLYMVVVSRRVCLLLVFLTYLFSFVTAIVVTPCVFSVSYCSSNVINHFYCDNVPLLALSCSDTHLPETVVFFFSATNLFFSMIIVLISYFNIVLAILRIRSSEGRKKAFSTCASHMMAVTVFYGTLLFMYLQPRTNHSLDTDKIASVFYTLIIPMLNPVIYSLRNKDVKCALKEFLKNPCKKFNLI
# Method in brief: as §1
# UniProt Q7TRA3 = target: T13, UniProt Q7TRA3
# T13 sequence (whole entry): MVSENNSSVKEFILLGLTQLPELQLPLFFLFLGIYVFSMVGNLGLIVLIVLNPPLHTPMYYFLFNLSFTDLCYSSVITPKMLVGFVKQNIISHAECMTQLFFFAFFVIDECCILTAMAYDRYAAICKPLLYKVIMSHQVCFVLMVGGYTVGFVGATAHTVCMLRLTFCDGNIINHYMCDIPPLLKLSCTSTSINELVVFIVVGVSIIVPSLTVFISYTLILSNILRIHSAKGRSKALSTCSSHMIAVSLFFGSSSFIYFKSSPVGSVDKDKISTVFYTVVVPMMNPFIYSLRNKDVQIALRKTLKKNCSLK
# Method in brief: as §1
# UniProt Q7TRE4 = target: T14, UniProt Q7TRE4
# T14 sequence (whole entry): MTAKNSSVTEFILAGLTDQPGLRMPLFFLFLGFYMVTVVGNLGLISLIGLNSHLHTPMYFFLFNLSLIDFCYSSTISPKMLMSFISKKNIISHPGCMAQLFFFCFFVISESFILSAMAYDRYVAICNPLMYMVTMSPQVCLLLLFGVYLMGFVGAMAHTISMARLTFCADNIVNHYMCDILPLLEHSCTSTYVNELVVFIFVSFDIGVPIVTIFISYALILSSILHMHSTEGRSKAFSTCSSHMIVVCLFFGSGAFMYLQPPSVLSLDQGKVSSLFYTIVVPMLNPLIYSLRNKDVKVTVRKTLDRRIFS
# Method in brief: as §1
# Chain of UniProt L7N1Y8 (L7N1Y8 as listed by the source): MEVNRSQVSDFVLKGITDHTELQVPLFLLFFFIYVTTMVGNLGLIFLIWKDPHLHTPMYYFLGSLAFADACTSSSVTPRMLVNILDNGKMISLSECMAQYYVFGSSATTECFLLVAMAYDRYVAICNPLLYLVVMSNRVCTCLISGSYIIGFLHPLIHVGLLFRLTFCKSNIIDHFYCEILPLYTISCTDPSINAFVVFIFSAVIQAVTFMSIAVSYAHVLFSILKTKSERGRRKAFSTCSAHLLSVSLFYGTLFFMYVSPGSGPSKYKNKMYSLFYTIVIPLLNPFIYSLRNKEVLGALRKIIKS
smiles,measurement,setting,value
O=c1ccc2ccccc2o1,odorant receptor agonist call,UniProt L7N1Y8,active
same,odorant receptor agonist call,UniProt Q7TR75,active
same,odorant receptor agonist call,UniProt Q7TRA1,inactive
same,odorant receptor agonist call,UniProt Q7TRA2,inactive
same,odorant receptor agonist call,UniProt Q7TRB8,active
CCCCCCCCC(=O)O,odorant receptor agonist call,UniProt Q7TRA1,active
same,odorant receptor agonist call,UniProt Q7TRA2,active
same,odorant receptor agonist call,UniProt Q7TRM0,inactive
same,odorant receptor agonist call,UniProt Q7TRN9,active
O=C(O)CCCCCCCCC(=O)O,odorant receptor agonist call,UniProt L7MU75,inactive
same,odorant receptor agonist call,UniProt L7N210,inactive
same,odorant receptor agonist call,UniProt Q3KPB0,inactive
same,odorant receptor agonist call,UniProt Q3U0P3,inactive
same,odorant receptor agonist call,UniProt Q7TQU8,inactive
same,odorant receptor agonist call,UniProt Q7TR79,inactive
CCSSCC,odorant receptor agonist call,UniProt L7MU75,inactive
same,odorant receptor agonist call,UniProt L7N210,inactive
same,odorant receptor agonist call,UniProt Q3KPB0,inactive
same,odorant receptor agonist call,UniProt Q3U0P3,inactive
same,odorant receptor agonist call,UniProt Q7TQU8,inactive
same,odorant receptor agonist call,UniProt Q7TR79,inactive
CCCCCCOC(C)=O,odorant receptor agonist call,UniProt L7MU75,inactive
same,odorant receptor agonist call,UniProt L7N210,inactive
same,odorant receptor agonist call,UniProt Q3KPB0,inactive
same,odorant receptor agonist call,UniProt Q3U0P3,inactive
same,odorant receptor agonist call,UniProt Q7TQU8,inactive
same,odorant receptor agonist call,UniProt Q7TQV4,inactive
same,odorant receptor agonist call,UniProt Q7TR71,inactive
same,odorant receptor agonist call,UniProt Q7TR79,inactive
same,odorant receptor agonist call,UniProt Q7TRA3,inactive
same,odorant receptor agonist call,UniProt Q7TRE4,inactive
CCCCCCO,odorant receptor agonist call,UniProt L7MU75,inactive
same,odorant receptor agonist call,UniProt L7N210,inactive
same,odorant receptor agonist call,UniProt Q3KPB0,inactive
same,odorant receptor agonist call,UniProt Q3U0P3,inactive
same,odorant receptor agonist call,UniProt Q7TQU8,inactive
same,odorant receptor agonist call,UniProt Q7TQV4,inactive
same,odorant receptor agonist call,UniProt Q7TR71,inactive
same,odorant receptor agonist call,UniProt Q7TR79,inactive
same,odorant receptor agonist call,UniProt Q7TRA3,inactive
same,odorant receptor agonist call,UniProt Q7TRE4,inactive
same,odorant receptor agonist call,UniProt Q7TRN9,inactive
